Experimental data published in ChEMBL document CHEMBL1131427, “Synthesis of imidazo[1,2-a]pyridines as antiviral agents” (J Med Chem, 1998).
Converted amounts (≈) assume the structure as drawn.

What was measured:
[1] = test system: Human betaherpesvirus 5; assay: Anti CMV (Cytomegalovirus- virus) activity against AD-169 strain in HEL cells; assay type: functional, organism-based; settings: Human betaherpesvirus 5, HEL
In short: (§1)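 Run in human embryonic lung (HEL) cells. The value is the 50% virus-inhibitory concentration, given in µg/mL.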

[2] = test system: Human alphaherpesvirus 3; assay: Anti-VZV activity against YS TK+ in HEL cells; assay type: functional, organism-based; settings: Human alphaherpesvirus 3, HEL
[3] = test system: Human alphaherpesvirus 3; assay: Anti-VZV activity against 07/1 TK- in HEL cells; assay type: functional, organism-based; settings: Human alphaherpesvirus 3, HEL
[4] = test system: Human alphaherpesvirus 3; assay: Anti-VZV activity against YS/R TK- in HEL cells; assay type: functional, organism-based; settings: Human alphaherpesvirus 3, ys-r
[5] = test system: Human alphaherpesvirus 3; assay: Anti-VZV activity against OKA strain TK+ in HEL cells; assay type: functional, organism-based; settings: Human alphaherpesvirus 3, oka
[6] = test system: HEL; assay: Inhibition of cell proliferation expressed as CC50; assay type: functional, Homo sapiens
[7] = Ratio of Cytotoxicity concentration to that of virus-inhibitory concentration.; assay type: functional
In short: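 Selectivity index is the 50% cytotoxic concentration in HEL cells divided by the 50% inhibitory concentration against CMV strain AD-169 in HEL cells.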

[8] = test system: Cytomegalovirus; assay: Anti CMV (Cytomegalovirus- virus) activity against Davis strain in HEL cells; assay type: functional, organism-based; settings: Human betaherpesvirus 5, HEL; in short: as §1
[9] = test system: HEL; assay: The compound was tested for Anti-VZV activity against YS strain TK+ in HEL cells; assay type: functional, cell-based; settings: Homo sapiens; in short: as §1
[10] = Ratio of 50% cytotoxic concentration to 50% virus-inhibitory concentration [the latter based on the 50% inhibitory concentration for CMV (AD-169 strain); assay type: functional
[11] = test system: HEL; assay: The compound was tested for Anti-VZV activity against YS/R strain TK- in HEL cells; assay type: functional, cell-based; settings: Homo sapiens; in short: as §1
[12] = test system: HEL; assay: The compound was tested for Anti-VZV activity against 07/1 strain TK- in HEL cells; assay type: functional, cell-based; settings: Homo sapiens; in short: as §1
[13] = test system: HEL; assay: The compound was tested for inhibition of cell proliferation in Human Embryonic Lung (HEL) Cells.; assay type: functional

| SMILES | IC50 [1] | IC50 [2] | IC50 [3] | IC50 [4] | IC50 [5] | CC [6] | Selectivity index [7] | IC50 [8] | IC50 [9] | Selectivity index [10] | IC50 [11] | IC50 [12] | CC50 [13] |
| --- | --- | --- | --- | --- | --- | --- | --- | --- | --- | --- | --- | --- | --- |
| Cc1nc2ccccn2c1CSCc1ccccc1 | 0.12 µg/mL (≈ 0.447 µM) | 0.23 µg/mL (≈ 0.857 µM) | 0.5 µg/mL (≈ 1.86 µM) | 0.28 µg/mL (≈ 1.04 µM) | 0.37 µg/mL (≈ 1.38 µM) | 33 µg/mL | 275 | 0.13 µg/mL (≈ 0.484 µM) |  |  |  |  |  |
| Cc1ccc2ncc(CSCc3ccccc3)n2c1 | 0.3 µg/mL (≈ 1.12 µM) | 6.4 µg/mL (≈ 23.8 µM) | 2.58 µg/mL (≈ 9.61 µM) | 1.2 µg/mL (≈ 4.47 µM) | 0.74 µg/mL (≈ 2.76 µM) | 23 µg/mL | 77 | 0.5 µg/mL (≈ 1.86 µM) |  |  |  |  |  |
| FC(F)(F)c1cc(Cl)c2ncc(CSCc3ccccc3)n2c1 | > 5 µg/mL | 8.8 µg/mL (≈ 24.7 µM) | > 5 µg/mL | 9.8 µg/mL (≈ 27.5 µM) | 6.6 µg/mL (≈ 18.5 µM) | 40 µg/mL | <8 | > 5 µg/mL |  |  |  |  |  |
| Cc1c(Br)cc(Br)c2ncc(CSCc3ccccc3)n12 | > 50 µg/mL | > 50 µg/mL | > 50 µg/mL | > 20 µg/mL | > 50 µg/mL | >50 µg/mL |  | > 50 µg/mL |  |  |  |  |  |
| Cc1ccn2c(CSCCc3ccccc3)cnc2c1 | 0.33 µg/mL (≈ 1.17 µM) | 0.5 µg/mL (≈ 1.77 µM) | 0.95 µg/mL (≈ 3.36 µM) | 0.66 µg/mL (≈ 2.34 µM) | 0.2 µg/mL (≈ 0.708 µM) | >50 µg/mL | >151 | 0.35 µg/mL (≈ 1.24 µM) |  |  |  |  |  |
| Cc1cc(Br)cn2c(CSCc3ccccc3)cnc12 | 0.12 µg/mL (≈ 0.346 µM) | 7 µg/mL (≈ 20.2 µM) | 1.4 µg/mL (≈ 4.03 µM) | 0.86 µg/mL (≈ 2.48 µM) | 5.5 µg/mL (≈ 15.8 µM) | >50 µg/mL | >417 | 0.12 µg/mL (≈ 0.346 µM) |  |  |  |  |  |
| Cc1ccn2c(CSCc3ccccc3Cl)cnc2c1 | 0.5 µg/mL (≈ 1.65 µM) | > 5 µg/mL | > 5 µg/mL | > 5 µg/mL | 1.8 µg/mL (≈ 5.94 µM) | 18 µg/mL | 36 | 0.7 µg/mL (≈ 2.31 µM) |  |  |  |  |  |
| Cc1ccc(C)n2c(CSCc3ccccc3)cnc12 | 1.2 µg/mL (≈ 4.25 µM) | > 2 µg/mL | > 2 µg/mL | > 2 µg/mL | > 2 µg/mL | 3 µg/mL | 2.5 | > 2 µg/mL |  |  |  |  |  |
| Cc1ccn2c(CSCC(F)(F)F)cnc2c1 | 40 µg/mL (≈ 154 µM) |  |  |  | > 50 µg/mL |  |  | 42 µg/mL (≈ 161 µM) | > 50 µg/mL | >1.2 | > 50 µg/mL | > 50 µg/mL | > 50 µg/mL |
| Cc1ccn2c(CSCc3ccc(Cl)cc3)cnc2c1 | 1.2 µg/mL (≈ 3.96 µM) | > 5 µg/mL | > 5 µg/mL | > 5 µg/mL | 2 µg/mL (≈ 6.6 µM) | 19 µg/mL | 16 | 1.6 µg/mL (≈ 5.28 µM) |  |  |  |  |  |
| Cc1ccn2c(CSCc3ccccc3)cnc2c1 | 3.5 µg/mL (≈ 13 µM) | 17 µg/mL (≈ 63.3 µM) |  | 10 µg/mL (≈ 37.3 µM) | 15 µg/mL (≈ 55.9 µM) | 45 µg/mL | 13 | 3.5 µg/mL (≈ 13 µM) |  |  |  |  |  |
| Cc1cc(Br)c2ncc(CSCc3ccccc3)n2c1 | 1.1 µg/mL (≈ 3.17 µM) | > 50 µg/mL | 9 µg/mL (≈ 25.9 µM) | 4 µg/mL (≈ 11.5 µM) | 31 µg/mL (≈ 89.3 µM) | >50 µg/mL | >45 | 1.1 µg/mL (≈ 3.17 µM) |  |  |  |  |  |
| Cc1cccn2c(CSCc3ccccc3)c(-c3ccccc3)nc12 | 1.2 µg/mL (≈ 3.48 µM) | > 2 µg/mL | > 2 µg/mL | 2 µg/mL (≈ 5.81 µM) | > 2 µg/mL | 13 µg/mL | 11 | > 2 µg/mL |  |  |  |  |  |
| Cc1ccn2c(CSCc3ccccc3)c(-c3ccccc3)nc2c1 | > 20 µg/mL | > 20 µg/mL | > 50 µg/mL | > 50 µg/mL | > 20 µg/mL | >50 µg/mL |  | > 20 µg/mL |  |  |  |  |  |
| Cc1ccn2c(CSCc3ccccc3)c(C)nc2c1 | 3.4 µg/mL (≈ 12 µM) | > 5 µg/mL | 14.1 µg/mL (≈ 49.9 µM) | 10 µg/mL (≈ 35.4 µM) | 10.5 µg/mL (≈ 37.2 µM) | >50 µg/mL | >15 | 3.5 µg/mL (≈ 12.4 µM) |  |  |  |  |  |
| Cc1cccn2c(CSCc3ccccc3)cnc12 | 0.2 µg/mL (≈ 0.745 µM) | 0.3 µg/mL (≈ 1.12 µM) | 0.4 µg/mL (≈ 1.49 µM) | > 1 µg/mL | 0.9 µg/mL (≈ 3.35 µM) | 8 µg/mL | 40 | 0.2 µg/mL (≈ 0.745 µM) |  |  |  |  |  |
| Nc1nc2c(ncn2COCCO)c(=O)[nH]1 [ACYCLOVIR] |  |  |  |  |  | >100 µg/mL |  |  |  |  |  |  |  |
| O=c1[nH]c(=O)n([C@H]2C[C@H](O)[C@@H](CO)O2)cc1/C=C/Br [BRIVUDINE] |  | 0.002 µg/mL (≈ 0.006 µM) | > 50 µg/mL | > 20 µg/mL | 0.0009 µg/mL (≈ 0.0027 µM) | >50 µg/mL |  |  |  |  |  |  |  |
| Nc1nc2c(ncn2COC(CO)CO)c(=O)[nH]1 [GANCICLOVIR] | 0.5 µg/mL (≈ 1.96 µM) |  |  |  |  | >100 µg/mL |  | 0.5 µg/mL (≈ 1.96 µM) |  |  |  |  |  |
